For data set [1], the species on record is Mus musculus. Description: Vasodilation effect in C57BL/6 mouse assessed as increase in blood flow relative to baseline. Format: functional, organism-based. The procedure, abridged:
(§1)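 Male C57BL/6 mice, 8-10 weeks, ~25 g, anesthetized with Nembutal ip (80 mg/kg). After 10 min, ear blood flow was recorded by laser Doppler imaging: 3 min baseline, then ip dosing (5 mL/kg) through a preinserted syringe, reading ~15 min. Vehicle was PBS, 40% HPBCD or 0.5% methylcellulose. Result expressed as % change in perfusion over baseline.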

In data set [2] the target is Hydroxycarboxylic acid receptor 3 (Homo sapiens) (UniProt P49019). Description: Agonist activity against GPR109b assessed as forskolin-induced cAMP accumulation relative to nicotinic acid. Format: functional.
The subject of another data set is Adipocyte. Description: Inhibition isoproterenol-stimulated lipolysis in human adipocytes.
The species entered for data set [3] is Mus musculus. As to the kind of experiment: Inhibition of PGD2-induced vasodilation response in C57BL/6 mouse assessed as blood flow. The data set is classed as functional, organism-based. The procedure, abridged:
as §1

Data set [4] has as its system Mus musculus. As to the kind of experiment: Reduction in plasma FFA level in ip dosed C57BL/6 mouse. The data set is classed as functional. The settings on record: C57BL/6, Plasma. In a few lines: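 Male C57BL/6 mice, at least 8 weeks old, fasted 16 h, then dosed ip in saline. Plasma FFA was measured by an enzymatic NEFA assay, and compound levels in the same plasma by LC-MS/MS.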

For data set [5], the species on record is Mus musculus. Description: Inhibition of nicotinic acid-induced vasodilation response in C57BL/6 mouse assessed as blood flow. Format: functional, organism-based. In a few lines:
as §1

Data set [6] is described as follows: Half life in C57BL/6 mouse at 5 mg/kg, iv and 10 mg/kg, po. Format: ADME, organism-based. Particulars: in vivo. In a few lines: (§2)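 Male C57BL/6 mice dosed IV at 5.0 mg/kg in PBS, or by oral gavage at 10 mg/kg in PBS. Clearance is blood clearance. Cmax and Tmax come from oral dosing. Half-life is terminal. Oral bioavailability is also reported.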
Data set [7] is described as follows: Oral bioavailability in C57BL/6 mouse at 10 mg/kg, po. The settings on record: in vivo. The data set is classed as ADME, organism-based. The procedure, abridged: as §2
The nature of data set [8]: Tmax in C57BL/6 mouse at 5 mg/kg, iv and 10 mg/kg, po. Particulars: in vivo. The data set is classed as ADME, organism-based. In a few lines:
as §2

Data set [9] can be described thus: Cmax in C57BL/6 mouse at 5 mg/kg, iv and 10 mg/kg, po. The settings on record: in vivo. The data set is classed as ADME, organism-based. In a few lines:
as §2

Data set [10] can be described thus: Volume of distribution in C57BL/6 mouse at 5 mg/kg, iv and 10 mg/kg, po. Particulars: in vivo. Format: ADME, organism-based. The procedure, abridged: as §2

Activity calls are given as the source filed them. No cut-off for these calls is given here.

Chain of Hydroxycarboxylic acid receptor 3 (Homo sapiens) (P49019 whole entry): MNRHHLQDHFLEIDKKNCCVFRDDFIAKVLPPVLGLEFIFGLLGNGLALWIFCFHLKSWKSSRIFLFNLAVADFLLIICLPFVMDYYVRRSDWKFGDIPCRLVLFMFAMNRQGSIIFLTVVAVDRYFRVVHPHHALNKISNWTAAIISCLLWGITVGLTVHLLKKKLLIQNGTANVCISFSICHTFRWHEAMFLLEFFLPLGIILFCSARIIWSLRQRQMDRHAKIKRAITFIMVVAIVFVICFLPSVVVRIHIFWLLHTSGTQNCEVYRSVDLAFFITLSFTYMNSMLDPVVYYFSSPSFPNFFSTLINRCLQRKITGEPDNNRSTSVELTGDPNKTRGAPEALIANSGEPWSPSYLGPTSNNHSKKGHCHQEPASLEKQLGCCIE

As for `O=C(O)c1n[nH]c2c1CCC2`, in the data set listed under Mus musculus [1], the Activity entry is “Dose-dependent effect”.

The IC50 is the point on the concentration scale where inhibition reaches its midpoint. Lower therefore signals greater potency. As a reminder, the ED50 is the dose that gives a 50% effect, or the effect in half of the subjects. A low value points to greater potency. As to `C1Cc2[nH]nc(-c3nn[nH]n3)c2C1`, the outcome (in data set [2]; in the data set filed under Mus musculus [3]) was inactive. For the same compound, the midpoint of inhibition with Adipocyte, the IC50, lay at 3.1 µM. In addition, the ED50 in the data set on Mus musculus [4] was determined as 3.1 mg/kg. Further, in the data set filed under Mus musculus [5], the outcome was Active.

As for `O=C(O)c1cccnc1` [NIACIN], the ED50 with Mus musculus [4] was determined as 9.7 mg/kg.

As usually defined, the half-life is the time in which the quantity being followed falls by half. The term bioavailability denotes dose-corrected exposure relative to a reference, in per cent. A lower bioavailability goes with poor availability. As a reminder, the Tmax is the time at which the peak concentration occurs. By Cmax is commonly meant the peak of the concentration-time curve. Take `C1Cc2[nH]nc(-c3nnn[nH]3)c2C1`: the half-life in data set [6] is 10 h. The same compound gave a bioavailability in data set [7] of 93%. The Tmax in [8] came out at 4.98 min. Moreover, the Cmax in data set [9] was found to be 16 µM. Moreover, the Vd in [10] is 13 L/kg.

These data come from ChEMBL document CHEMBL1156568, “3-(1H-tetrazol-5-yl)-1,4,5,6-tetrahydro-cyclopentapyrazole (MK-0354): a partial agonist of the nicotinic acid receptor, G-protein coupled receptor 109a, with antilipolytic but no vasodilatory activity in mice” (J Med Chem, 2008).
